In brackets after ≈: the same amount, converted by molar mass. Activity calls are given as the source filed them. The rule behind the calls is not given here.
Legend:
K562 [1] = test: Cell cycle arrest in human K562 cells assessed as decrease in cell levels at S phase at 10^-5 mol/dm'3 after 24 hrs by propidium iodide staining-based flow cytometric method; format: functional
Caco-2 = test: Growth inhibition of human Caco2 cells after 72 hrs by MTT assay; format: functional; details: Caco-2, 72 h
How it was run: (§1)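 Adherent cells (2x10^4 cells/cm3) attached overnight, then were exposed to compound for 72 h. Medium was replaced with 5 mg/cm3 MTT, formazan was dissolved in DMSO and absorbance read at 595 nm. Percent growth was taken relative to untreated control minus background. GI50 came from a variable-slope log-inhibitor fit, as mean ± SD of three independent experiments in triplicate.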

Calf thymus DNA [2] = test: Binding affinity to calf thymus DNA by UV-vis spectrophotometric method; format: nucleic-acid assay; details: Bos taurus
How it was run: (§2)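 UV-Vis titration at room temperature in Na cacodylate buffer (I = 0.05 mol dm-3, pH 7.0). Portions of ct-DNA or polyA-polyU were added to a fixed compound concentration until saturation, with dilution correction. Polynucleotide was measured as phosphate. Ks and n were obtained by Scatchard analysis, together with the hypochromic change at the absorption maximum.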

Calf thymus DNA [3] = test: Disruption of calf thymus DNA helix at 0.1, 0.3, 0.5, 0.7 compound to ds-polynucleotide ratio by CD-spectrophotometric method; format: nucleic-acid assay; details: Bos taurus
How it was run: (§3)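 Induced CD spectra were recorded in 1 cm quartz cuvettes in Na cacodylate buffer (I = 0.05 mol dm-3, pH 7.0) with ct-DNA or polyA-polyU. Compound was added at r = [compound]/[polynucleotide] = 0.1, 0.3, 0.5 and 0.7. The CD signal was followed as a function of r.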

[4] = Binding affinity to polyA-polyU (unknown origin) assessed as change in melting temperature at 0.1 compound to ds-polynucleotide ratio by spectrophotometric method
How it was run: (§4)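 Thermal melting of ct-DNA (sonicated, filtered) or polyA-polyU in Na cacodylate buffer, I = 0.05 mol dm-3, pH 7.0, at given r = [compound]/[polynucleotide]; polynucleotide as phosphate concentration. Tm from maximum of first derivative, checked by tangent method. ΔTm = Tm(complex) − Tm(free nucleic acid), average of at least two measurements, error ±0.5 °C.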

[5] = Binding affinity to polyA-polyU (unknown origin) assessed as change in melting temperature at 0.3 compound to ds-polynucleotide ratio by spectrophotometric method; how it was run: as §4
K562 [6] = test: Growth inhibition of human K562 cells after 72 hrs by MTT assay; format: functional; details: K562, 72 h
How it was run: (§5)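 Leukemia cells (1x10^5 cells/cm3) were exposed to compound for 72 h, then MTT (5 mg/cm3) was added for 4 h. Formazan was dissolved with 10% SDS in 0.01 mol dm-3 HCl and absorbance read at 595 nm. Percent growth was taken versus untreated control minus background. GI50 came from a variable-slope fit, as mean ± SD of three independent experiments in triplicate.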

Calf thymus DNA [7] = test: Binding affinity to calf thymus DNA assessed as change in melting temperature at 0.5 compound to ds-polynucleotide ratio by spectrophotometric method; format: nucleic-acid assay; details: Bos taurus; how it was run: as §4
[8] = Binding affinity to polyA-polyU (unknown origin) by UV-vis spectrophotometric method; how it was run: as §2
Raji = test: Growth inhibition of human Raji cells after 72 hrs by MTT assay; format: functional; how it was run: as §5
Calf thymus DNA [9] = test: Binding affinity to calf thymus DNA assessed as change in melting temperature at 0.3 compound to ds-polynucleotide ratio by spectrophotometric method; format: nucleic-acid assay; details: Bos taurus; how it was run: as §4
[10] = Binding affinity to polyA-polyU (unknown origin) major groove at 0.1, 0.3, 0.5, 0.7 compound to ds-polynucleotide ratio by CD-spectrophotometric method; how it was run: as §3
Calf thymus DNA [11] = test: Binding affinity to calf thymus DNA minor groove at 0.1, 0.3, 0.5, 0.7 compound to ds-polynucleotide ratio by CD-spectrophotometric method; format: nucleic-acid assay; details: Bos taurus; how it was run: as §3
K562 [12] = test: Cell cycle arrest in human K562 cells assessed as accumulation at sub-G0 phase at 10^-5 mol/dm'3 after 24 hrs by propidium iodide staining-based flow cytometric method; format: functional
Calf thymus DNA [13] = test: Binding affinity to calf thymus DNA assessed as change in melting temperature at 0.1 compound to ds-polynucleotide ratio by spectrophotometric method; format: nucleic-acid assay; details: Bos taurus; how it was run: as §4
[14] = Binding affinity to polyA-polyU (unknown origin) assessed as hypochromic effect by UV-vis spectrophotometric method; how it was run: as §2
K562 [15] = test: Cell cycle arrest in human K562 cells assessed as decrease in cell levels at G2-M phase at 10^-5 mol/dm'3 after 24 hrs by propidium iodide staining-based flow cytometric method; format: functional
[16] = Chemical stability in aqueous solution after several weeks; format: physicochemical; details: buffer
How it was run: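 Aqueous compound solutions were monitored for several weeks by UV-Vis absorbance at 220-900 nm. Linearity with concentration was checked up to 3.5 × 10^-5 mol dm-3, and spectra were recorded at 25–90 °C with reproducibility checked on cooling to 25 °C.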

[17] = Growth inhibition of MDCK1 cells after 72 hrs by MTT assay; parameters: species or system Canis lupus familiaris; details: dog; how it was run: as §1
HeLa = test: Growth inhibition of human HeLa cells after 72 hrs by MTT assay; format: functional; how it was run: as §1
[18] = Solubility of the compound in water; format: physicochemical
Calf thymus DNA [19] = test: Binding affinity to calf thymus DNA assessed as hypochromic effect by UV-vis spectrophotometric method; format: nucleic-acid assay; details: Bos taurus; how it was run: as §2
[20] = Binding affinity to polyA-polyU (unknown origin) assessed as change in melting temperature at 0.5 compound to ds-polynucleotide ratio by spectrophotometric method; how it was run: as §4
K562 [21] = test: Cell cycle arrest in human K562 cells assessed as accumulation at G0-G1 phase at 10^-5 mol/dm'3 after 24 hrs by propidium iodide staining-based flow cytometric method; format: functional
[22] = Solubility of the compound in DMSO; format: physicochemical
[23] = Induction of polyA-polyU (unknown origin) intercalation at 0.1, 0.3, 0.5, 0.7 compound to ds-polynucleotide ratio by CD-spectrophotometric method; how it was run: as §3

Row | Structure (SMILES) | GI50 (Caco-2) | log Ks (Calf thymus DNA [2]) | Activity (Calf thymus DNA [3]) | ΔTm [4] | ΔTm [5] | GI50 (K562 [6]) | ΔTm (Calf thymus DNA [7]) | log Ks [8] | GI50 (Raji) | ΔTm (Calf thymus DNA [9]) | Activity (Calf thymus DNA [11]) | ΔTm (Calf thymus DNA [13]) | Activity [14] | Stability [16] | GI50 (HeLa) | solubility [18] | Activity (Calf thymus DNA [19]) | ΔTm [20] | Activity (K562 [1]) | GI50 at 72 h [17] | also measured
1 | CC(C)CNC(=N)c1ccc2nc(-c3ccc(OCCNc4ccnc5cc(Cl)ccc45)cc3)[nH]c2c1.Cl.Cl.Cl | > 100 µM | 6.51 | Active | 1.24 °C | 0.75 °C | 15.1 µM | 8.67 °C | 7.02 | 28.5 µM | 8.15 °C | Active | 4.31 °C | 26% | Stable | > 100 µM | 1000 µM | 32.2% | – | Active | 94.1 µM | Activity [10]: Active; Activity (K562 [12]): Active; Activity (K562 [15]): Active
2 | Cl.Cl.Cl.Clc1ccc2c(NCCOc3ccc(-c4nc5ccc(C6=NCCN6)cc5[nH]4)cc3)ccnc2c1 | 117 µM | – | Active | 4.62 °C | 5.16 °C | 8.6 µM | – | 6.71 | 27.5 µM | – | Active | 5.75 °C | 37.7% | Stable | > 100 µM | 1000 µM | 21.6 to 26% | 8.86 to 33.5 °C | Active | > 100 µM | Activity [10]: Active; Activity (K562 [12]): Active
3 | N#Cc1ccc2nc(-c3ccc(Oc4ccnc5cc(Cl)ccc45)cc3)[nH]c2c1 | > 100 µM | – | – | – | – | > 100 µM | – | – | > 100 µM | – | Active | – | – | Stable | > 100 µM | – | – | – | – | 93.1 µM | solubility [22]: 1000 µM (≈ 397 µg/mL)
4 | Cl.Cl.Cl.N=C(NC1CCCC1)c1ccc2nc(-c3ccc(OCCNc4ccnc5cc(Cl)ccc45)cc3)[nH]c2c1 | > 100 µM | 6.29 | Active | 3.02 °C | 1.14 °C | 11.4 µM | 7.8 °C | 6.81 | 17.1 µM | 7.8 °C | Active | 3.71 °C | 49.7% | Stable | > 100 µM | 1000 µM | 24.4% | 4.67 to 35.4 °C | Active | 99.2 µM | Activity [10]: Active
5 | N#Cc1ccc(Oc2ccnc3cc(Cl)ccc23)cc1 | > 100 µM | – | – | – | – | 86.7 µM | – | – | 91.4 µM | – | – | – | – | Stable | > 100 µM | – | – | – | – | 88.5 µM | solubility [22]: 1000 µM (≈ 281 µg/mL)

The next compounds have a lower GI50 (Caco-2) than those just listed; values first:

Row | GI50 (Caco-2) | log Ks (Calf thymus DNA [2]) | Activity (Calf thymus DNA [3]) | ΔTm [4] | ΔTm [5] | GI50 (K562 [6]) | ΔTm (Calf thymus DNA [7]) | log Ks [8] | GI50 (Raji) | ΔTm (Calf thymus DNA [9]) | Activity (Calf thymus DNA [11]) | ΔTm (Calf thymus DNA [13]) | Activity [14] | Stability [16] | GI50 (HeLa) | solubility [18] | Activity (Calf thymus DNA [19]) | ΔTm [20] | Structure (SMILES) | Activity (K562 [1]) | GI50 at 72 h [17] | also measured
6 | 95.3 µM | – | – | – | – | 7.2 µM | – | inactive | 6.2 µM | – | – | – | inactive | Stable | 84.4 µM | – | 26.2% | – | N#Cc1ccc(OCCNc2ccnc3cc(Cl)ccc23)cc1 | Active | > 100 µM | Activity (K562 [21]): Active; Activity (K562 [15]): Active; solubility [22]: 1000 µM (≈ 324 µg/mL)
7 | 82.9 µM | 6.83 | – | 2.98 °C | 0.72 °C | > 100 µM | 2.9 °C | 6.43 | 111 µM | 2.84 °C | Active | 2.07 °C | 6.9% | Stable | > 100 µM | 1000 µM | 79.8% | 0.21 °C | Cl.Cl.Cl.N=C(N)c1ccc2nc(-c3ccc(Oc4ccnc5cc(Cl)ccc45)cc3)[nH]c2c1 | – | > 100 µM | Activity [23]: Active
8 | 71.9 µM | – | – | -0.71 °C | -0.8 °C | 16.9 µM | 1.85 °C | – | 25.5 µM | 1.97 °C | – | 1.91 °C | – | Stable | 52.3 µM | 1000 µM | – | -0.44 °C | CC(C)CNC(=N)c1ccc(Oc2ccnc3cc(Cl)ccc23)cc1.Cl.Cl.Cl | Active | 30.3 µM | Activity (K562 [21]): Active; Activity (K562 [15]): Active
9 | 47.4 µM | 6.23 | – | 0.18 °C | 4.06 °C | 54.6 µM | 3.07 °C | 6.31 | 41.5 µM | 2.91 °C | Active | 1.41 °C | 22.8% | Stable | 61.9 µM | 1000 µM | 36.7% | 6.82 °C | Cl.Cl.N=C(NC1CCCC1)c1ccc2nc(-c3ccc(Oc4ccnc5cc(Cl)ccc45)cc3)[nH]c2c1 | – | 55.5 µM | Activity [23]: Active
10 | 28.3 µM | – | Active | – | – | 7.8 µM | 2.6 °C | – | 5.2 µM | 2.58 °C | Active | 3.96 °C | – | Stable | 56.6 µM | – | – | – | N#Cc1ccc2nc(-c3ccc(OCCNc4ccnc5cc(Cl)ccc45)cc3)[nH]c2c1 | – | 22.1 µM | solubility [22]: 1000 µM (≈ 440 µg/mL)
11 | 13.5 µM | – | – | 0.64 °C | 0.65 °C | 18.8 µM | 1.51 °C | – | 19.7 µM | 1.43 °C | – | 1.35 °C | – | Stable | 48.6 µM | 1000 µM | – | 0.28 °C | Cl.Cl.Cl.N=C(NC1CCCC1)c1ccc(Oc2ccnc3cc(Cl)ccc23)cc1 | Active | 35 µM | Activity (K562 [21]): Active; Activity (K562 [15]): Active

— ChEMBL document CHEMBL4130346, “New quinoline-arylamidine hybrids: Synthesis, DNA/RNA binding and antitumor activity” (Eur J Med Chem, 2017)
